Source: ChEMBL document CHEMBL1671645, “Pharmacokinetics and absorption of posaconazole oral suspension under various gastric conditions in healthy volunteers” (Antimicrob Agents Chemother, 2009)

Tests used:
[1] = AUC in healthy human at 400 mg administered as single dose suspension coadministered with nutritional supplement and 4 mg loperamide as two 2 mg tablets; assay type: ADME, organism-based; details: plasma
Method in brief: (§1)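 A three-way crossover in 13 healthy subjects gave one 400 mg oral suspension dose with a nutritional supplement, either alone, with metoclopramide 10 mg orally three times daily on the day before and the day of dosing, or with a single 4 mg dose of loperamide. Plasma was taken 0–168 h for LC-MS/MS. Analysis was noncompartmental.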

[2] = Apparent total body clearance in fasted healthy human at 400 mg administered as single dose suspension coadministered with acidic carbonated beverage and proton pump inhibitor; assay type: ADME, organism-based; details: in vivo
Method in brief: (§2)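 This was a four-way crossover in 12 healthy subjects with 7–10 day washouts. Each took one fasting 400 mg oral suspension dose, with 12 oz ginger ale and/or esomeprazole 40 mg once each morning on days −2 to 1, with dosing on day 1. Plasma was sampled 0–168 h and measured by LC-MS/MS (LLOQ 5.00 ng/ml). Analysis was noncompartmental, with CL/F = dose/AUC_I and V/F = (CL/F)/K.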

[3] = Half life in fasted healthy human at 400 mg administered as single dose suspension after 20 mins after consumption of high fat meal; assay type: ADME, organism-based; details: in vivo
Method in brief: (§3)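 Single oral suspension dose in healthy volunteers while fasting, 5 min before, midway through (about 10 min into a 20-min meal), or 20 min after a high-fat meal (approx 50 g fat); four-way crossover, 7–10-day washout. Plasma 0–168 h by LC-MS/MS (LLOQ 5.00 ng/ml). t1/2 = ln(2)/K; Tmax median.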

Homo sapiens [4] = experiment: Toxicity in healthy human assessed as fatigue at 400 mg administered as single dose suspension coadministered with nutritional supplement; assay type: organism-based; details: in vivo
Method in brief: (§4)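 Three-way randomized crossover in 13 healthy volunteers with a 7- to 10-day washout. Each period was one 400-mg oral posaconazole suspension dose with a nutritional supplement. Metoclopramide 10 mg was given orally three times daily on the day before and the day of dosing; loperamide was a single 4 mg. Safety was assessed from adverse events, tabulated by body system and severity per treatment.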

Homo sapiens [5] = experiment: Toxicity in healthy human assessed as headache at 400 mg BID, po administered as suspension for 7 days coadministered with nutritional supplement; assay type: organism-based; details: in vivo, 168 h
Method in brief: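 Healthy volunteers (n = 12) took oral posaconazole suspension (40 mg/ml) for 7 days in a four-way randomized crossover with a 14- to 21-day washout. Subjects stayed fasted throughout, with nonfat snacks up to 800 cal/day allowed. Where given, Boost was taken with each dose. Safety covered adverse events, vital signs, clinical labs and 12-lead ECG, with AEs tabulated by body system and severity per treatment.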

Homo sapiens [6] = experiment: Toxicity in healthy human assessed as adverse events at 400 mg BID, po administered as suspension for 7 days; assay type: organism-based; details: in vivo, 168 h
Method in brief: (§5)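 Healthy volunteers monitored for adverse events, vital signs, clinical laboratory values and 12-lead ECG. Adverse events tabulated by body system or organ class and severity and summarized by treatment across the crossover regimens.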

[7] = Half life in fasted healthy human at 400 mg administered as single dose suspension; assay type: ADME, organism-based; details: in vivo
Method in brief: (§6)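 Single oral suspension dose in fasting healthy volunteers, alone, with 12 oz ginger ale, after esomeprazole 40 mg once each morning days −2 to 1, or both; four-way crossover, 7–10-day washout. EDTA plasma 0–168 h. LC-MS/MS (LLOQ 5.00 ng/ml). t1/2 = ln(2)/K from terminal log-linear regression; Tmax median.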

[8] = Tmax in healthy human at 400 mg administered as single dose suspension coadministered with nutritional supplement and 4 mg loperamide as two 2 mg tablets; assay type: ADME, organism-based; details: in vivo
Method in brief: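 Oral suspension (40 mg/ml) single dose with nutritional supplement plus loperamide 4 mg single dose, healthy volunteers, three-way crossover with 7–10-day washout. EDTA plasma drawn predose and 1–168 h postdose. LC-MS/MS assay (LLOQ 5.00 ng/ml). Noncompartmental parameters; Tmax reported as median (range).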

[9] = Apparent total body clearance in fasted healthy human at 400 mg administered as single dose suspension; assay type: ADME, organism-based; details: in vivo
[10] = Tmax in fasted healthy human at 400 mg administered as single dose suspension after consumption of high fat meal; assay type: ADME, organism-based; details: in vivo; method in brief: as §3
Homo sapiens [11] = experiment: Toxicity in healthy human assessed as adverse events at 400 mg administered as single dose suspension after 20 mins after consumption of high fat meal; assay type: organism-based; details: in vivo; method in brief: as §5
[12] = Cmax in fasted healthy human plasma at 400 mg administered as single dose suspension coadministered with proton pump inhibitor; assay type: ADME, organism-based; parameters: dose 400 mg; method in brief: as §2
Homo sapiens [13] = experiment: AUC in healthy human at 400 mg BID, po administered as suspension for 7 days coadministered with nutritional supplement; assay type: ADME, organism-based, Plasma; details: in vivo, 168 h
Method in brief: (§7)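 Twelve healthy subjects took oral suspension for 7 days as 400 mg BID or 200 mg QID, either fasting or with a Boost-type nutritional supplement, in a crossover with 14–21 day washouts. Nonfat snacks of 800 cal/day or less were allowed. Plasma was sampled 0–168 h after the day-7 morning dose only and analysed by LC-MS/MS. AUC is AUC_τ, normalized to dose.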

[14] = Tmax in fasted healthy human at 200 mg QID, po administered as suspension for 7 days; assay type: ADME, organism-based; details: in vivo
Method in brief: (§8)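 Healthy volunteers given oral suspension (40 mg/ml) for 7 days, fasted or with nutritional supplement (Boost); four-way crossover, 14–21-day washout, nonfat snacks ≤800 cal/day allowed. On day 7 only the morning dose was given; plasma sampled predose to 168 h after it. LC-MS/MS (LLOQ 5.00 ng/ml). t1/2 = ln(2)/K from log-linear terminal slope; Tmax as median.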

[15] = Apparent volume of distribution in fasted healthy human at 400 mg administered as single dose suspension after consumption of high fat meal; assay type: ADME, organism-based; details: in vivo, read-out: Vc/F
Method in brief: (§9)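 In a crossover of 12 healthy subjects, each took a single 400 mg oral suspension dose 5 min before, midway through (about 10 min into a 20-min meal), or 20 min after a high-fat meal of about 50 g fat. Plasma was drawn 0–168 h and measured by LC-MS/MS. Parameters are noncompartmental, with AUC to the last measurable time.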

[16] = Tmax in fasted healthy human at 400 mg administered as single dose suspension coadministered with proton pump inhibitor; assay type: ADME, organism-based; details: in vivo; method in brief: as §6
[17] = Cmax in fasted healthy human plasma at 400 mg BID, po administered as suspension for 7 days; assay type: ADME, organism-based; parameters: dose 400 mg, route oral; method in brief: as §7
[18] = Half life in healthy human at 200 mg QID, po administered as suspension for 7 days coadministered with nutritional supplement; assay type: ADME, organism-based; details: in vivo; method in brief: as §8
Homo sapiens [19] = experiment: Toxicity in healthy human assessed as nausea at 400 mg administered as single dose suspension coadministered with nutritional supplement and 4 mg loperamide as two 2 mg tablets; assay type: organism-based; details: in vivo; method in brief: as §4
[20] = AUC in healthy human at 400 mg administered as single dose suspension coadministered with nutritional supplement; assay type: ADME, organism-based; details: plasma; method in brief: as §1
[21] = Cmax in fasted healthy human plasma at 400 mg administered as single dose suspension; assay type: ADME, organism-based; parameters: dose 400 mg
[22] = Apparent volume of distribution in fasted healthy human at 400 mg administered as single dose suspension after 20 mins after consumption of high fat meal; assay type: ADME, organism-based; details: in vivo, po; method in brief: as §9
[23] = AUC in fasted healthy human at 400 mg administered as single dose suspension coadministered with acidic carbonated beverage and proton pump inhibitor; assay type: ADME, organism-based; details: plasma; method in brief: as §2
Homo sapiens [24] = experiment: Toxicity in healthy human assessed as adverse events at 200 mg QID, po administered as suspension for 7 days; assay type: organism-based; details: in vivo, 168 h; method in brief: as §5
[25] = Tmax in healthy human at 400 mg BID, po administered as suspension for 7 days coadministered with nutritional supplement; assay type: ADME, organism-based; details: in vivo; method in brief: as §8

CC[C@@H]([C@H](C)O)n1ncn(-c2ccc(N3CCN(c4ccc(OC[C@@H]5CO[C@@](Cn6cncn6)(c6ccc(F)cc6F)C5)cc4)CC3)cc2)c1=O [POSACONAZOLE]
AUC [1]: 10400 ng·h/mL
CL/F [2]: 1620 mL/min
half-life [3]: 22.6 h
Activity (Homo sapiens [4]): 15%
Activity (Homo sapiens [5]): 25%
Activity (Homo sapiens [6]): 75%
half-life [7]: 24.5 h
Tmax [8]: 5 h
CL/F [9]: 1390 mL/min
Tmax [10]: 6 h
Activity (Homo sapiens [11]): 25%
Cmax [12]: 76.7 ng/mL
AUC (Homo sapiens [13]): 80600 ng·h/mL
Tmax [14]: 4 h
Vd/F [15]: 757 L
Tmax [16]: 6 h
Cmax [17]: 982 ng/mL
half-life [18]: 27.8 h
Activity (Homo sapiens [19]): 23%
AUC [20]: 8960 ng·h/mL
Cmax [21]: 151 ng/mL
Vd/F [22]: 757 L
AUC [23]: 4180 ng·h/mL
Activity (Homo sapiens [24]): 75%
Tmax [25]: 6 h
